Assay outcomes deposited in PubChem by Sanford-Burnham Center for Chemical Genomics.
EBI2 block – blocks human EBI2 receptor beta-arrestin signaling. P32249. EBI2 beta-arrestin recruitment, luminescence, 7a,25-OHC stimulated. inhibition, % at 5 µM. actives 0.81% (n = 360,000). AID 651636; in the data active = inhibition above about 38%;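 note: enzyme fragment complementation signal reports receptor beta-arrestin coupling in cells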
CXCR6 block – blocks human CXCR6 beta-arrestin recruitment; inhibition, % at 20 µM; CHO-K1 PathHunter CXCR6 beta-arrestin, luminescence; O00574; actives 0.36% (n = 360,000); in the data active = inhibition above about 34%, passing the limit was not always enough;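 note: antagonist mode with CXCL16 agonist at 10 nM final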
APJ ag – APJ receptor agonism | CHO-K1 APJ PathHunter beta-arrestin, luminescence; 0% DMSO wells, 100% apelin | activation, % at 20 µM | actives 0.11% (n = 330,000);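 active = activation more than six SD over the plate average, tested at 20 µM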
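Test system – PathHunter CHO-K1 APJ (AGTRL-1) beta-arrestin reporter cells · Input – 1000 cells/well · Compound – single test compound dose, 20 µM final, 1% DMSO · Times – compound stimulation 90 min at 25 °C, detection 60 min · Technique – beta-gal luminescence · Read-out basis – APJ–arrestin association signal · Control set – negative DMSO alone, positive Apelin-13 at 10 nM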
APJ antag – antagonists of human APJ apelin receptor; P35414; CHO-K1 APJ beta-arrestin complementation, luminescence; inhibition, % at 20 µM; actives 0.32% (n = 330,000);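 active = inhibition above about 40% at 20 µM, limit read from the data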;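 note: cells challenged with 10 nM apelin-13 agonist together with compound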
CCR6 antag – antagonists of human CCR6 receptor; CHO-K1 CCR6 PathHunter beta-arrestin, luminescence, CCL20-stimulated; inhibition, % at 20 µM; actives 0.49% (n = 340,000);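 active = compounds whose inhibition of the agonist-driven luminescence signal at 20 µM reaches about 50%, limit read from the data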;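 note: cells stimulated with CCL20 at 14 nM final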
Target sequence (P51684 whole entry, looked up): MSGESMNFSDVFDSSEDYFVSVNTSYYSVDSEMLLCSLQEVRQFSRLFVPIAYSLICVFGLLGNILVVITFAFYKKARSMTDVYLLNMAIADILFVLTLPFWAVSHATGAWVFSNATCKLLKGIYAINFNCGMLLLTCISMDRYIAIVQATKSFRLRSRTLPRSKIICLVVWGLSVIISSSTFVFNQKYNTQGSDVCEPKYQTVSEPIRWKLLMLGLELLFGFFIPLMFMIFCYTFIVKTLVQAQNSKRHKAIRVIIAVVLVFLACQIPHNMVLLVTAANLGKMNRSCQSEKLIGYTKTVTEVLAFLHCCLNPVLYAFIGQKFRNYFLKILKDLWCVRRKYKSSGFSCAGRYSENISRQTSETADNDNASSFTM
EBI2 conf – confirmation of human EBI2 receptor antagonists; shares compounds with EBI2 block; EBI2 beta-arrestin luminescence, 7a,25-OHC antagonism; inhibition, % at 5 µM; actives 29% (n = 2,400); AID 651997;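 active = inhibition of at least 50%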
EBI2 ag – activates EBI2, counter-screen for EBI2 antagonists; shares compounds with EBI2 block; EBI2-expressing cells, agonist mode, luminescence, 60 min; 0% vehicle, 100% 7α,25-dihydroxycholesterol control; activation, % at 5 µM; 2,400 tested, under 10 active; AID 652000;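 active = activation of at least 50%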
bGal cs – counter-screen for EBI2 antagonists: E. coli beta-galactosidase inhibition; shares compounds with EBI2 block; purified beta-galactosidase, luminescent Galacton Star, 15 min; inhibition, % at 5 µM; actives 1% (n = 2,400);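 active = replicate-average signal at least 3 plate SD below neutral wells, shown as high inhibition, flagging enzyme-inhibiting false positives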;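 note: higher means stronger loss of beta-gal luminescence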
Each line names hits and unclear results; the compound was inactive in the other large screens (follow-up assays come after a bar, where shown). The list is not random: actives were taken first. Their share in the collection is about 1.5%.

O=C(NCc1ccccn1)[C@@H]1CCCN1C(=O)[C@@H]1CCCN1C(=O)c1cccc2ccccc12	none (no result: APJ ag, APJ antag, CCR6 antag)
CCCc1cn(CC(C)n2c(=O)c3ccccc3n2Cc2cc(C(C)C)no2)nn1 (configuration not stated)	none (no result: CXCR6 block, APJ ag, APJ antag, CCR6 antag)
CSc1ccc(/C=N/NC(=O)CN2CCN(Cc3ccccc3)CC2)cc1	EBI2 block 49.6 | EBI2 conf inactive | EBI2 ag inactive | bGal cs inactive
CC(c1nc2ccccc2[nH]1)n1c(=O)c(-c2ccco2)nc2ccccc21 (configuration not stated)	none (no result: CXCR6 block, APJ ag, APJ antag, CCR6 antag)
Cc1[nH]c(-c2ccc(F)cc2)cc1C(=O)N1CCN(c2ccc(Cl)cc2)CC1	EBI2 block 73 | EBI2 conf inactive | EBI2 ag inactive | bGal cs inactive
O=C(c1ccc(F)cc1)C1CCN(C(=O)c2ccc(Cl)cc2)CC1	EBI2 block 83 (no result: APJ ag, APJ antag) | EBI2 conf 54 | EBI2 ag inactive | bGal cs inactive
Cc1ccc(S(=O)(=O)N2CCN(CC(=O)N/N=C/C=C/c3ccccc3)CC2)cc1	EBI2 block 42.6 | EBI2 conf inactive | EBI2 ag inactive | bGal cs inactive
Cc1ccc(C)c(NC(=S)/C(=C(\[O-])c2ccc(OC(F)F)cc2)[n+]2ccccc2)c1	none
COc1cnc(-c2ccccc2)nc1Oc1cccc(C)c1C	none
CC(=O)Nc1ccc(S(=O)(=O)N2CCC(C(=O)NCCc3c[nH]c4ccccc34)CC2)cc1	EBI2 block 49.0 | EBI2 conf inactive | EBI2 ag inactive | bGal cs inactive
Cc1ccc(F)c(C(=O)N2CCCC(C)(C(=O)NS(=O)(=O)C3CC3)C2)c1F (configuration not stated)	none (no result: APJ ag, APJ antag, CCR6 antag)
Cc1ccc(C(=O)N2CCC(C(=O)c3c(C)cc(C)cc3C)CC2)cc1	EBI2 block 42.7 | EBI2 conf inactive | EBI2 ag inactive | bGal cs inactive
COc1ccc(NC(=O)c2sc(SCc3ccccc3)nc2N)cc1	EBI2 block 88.3 | EBI2 conf 68.8 | EBI2 ag inactive | bGal cs inactive
O=C(/C=C/c1ccccc1)N1CCN(CCN2C(=O)c3cccc4cccc(c34)C2=O)CC1	EBI2 block 92.3 | EBI2 conf 83.8 | EBI2 ag inactive | bGal cs inactive
CCOC(=O)/C(C#N)=C/c1c(Oc2cc(C)cc(C)c2)nc2ccccn2c1=O	EBI2 block 50.5 | EBI2 conf inactive | EBI2 ag inactive | bGal cs inactive
N#Cc1ccc(C(=O)Nc2cc(S(=O)(=O)Nc3ccc(Cl)cc3)ccc2N2CCCCC2)cc1	EBI2 block 52.4 | EBI2 conf inactive | EBI2 ag inactive | bGal cs inactive
CCn1c(SCc2ccc(Cl)cc2Cl)nc2nc3c(cc2c1=O)CCCC3	EBI2 block 62.8 | EBI2 conf inactive | EBI2 ag inactive | bGal cs inactive
O=C(NCc1ccc(Cl)cc1)C1CCN(S(=O)(=O)c2ccccc2)CC1	EBI2 block 65.3 | EBI2 conf inactive | EBI2 ag inactive | bGal cs inactive
CS(=O)(=O)c1ccc(C(=O)OCC(=O)N2CCOCC2)cc1[N+](=O)[O-]	none (no result: APJ ag, APJ antag, CCR6 antag)
Cc1cc(C#N)c(C)c(SCc2[nH]nc3c2C(c2ccccc2)C(C#N)=C(N)O3)n1 (configuration not stated)	EBI2 block 67.7 | EBI2 conf 54.8 | EBI2 ag inactive | bGal cs inactive
CCc1nc2ccc(C(=O)NCCOc3ccc(OC)cc3)cn2c1N(CC)Cc1cccc(Br)c1	EBI2 block 74.3 (no result: APJ ag, APJ antag, CCR6 antag) | EBI2 conf inactive | EBI2 ag inactive | bGal cs inactive
CCCCn1nnnc1C(c1ccccc1)N1CCCN(Cc2ccc(F)cc2)CC1 (configuration not stated)	none (no result: APJ ag, APJ antag, CCR6 antag)
CCOc1cc(/C=N/O)ccc1OCc1ccc([N+](=O)[O-])cc1	none
O=C1C=C(c2cc(F)ccc2F)C[C@@H](c2ccc(Cl)cc2)C1	none
CCC(C)CN1C(=O)CN(S(C)(=O)=O)CC1(C)C(=O)Nc1c(C)cccc1C (configuration not stated)	none (no result: CXCR6 block, APJ ag, APJ antag, CCR6 antag)
N#Cc1nc(COc2ccc(F)cc2)oc1N1CCC(Cc2ccccc2)CC1	EBI2 block 60 | EBI2 conf inactive | EBI2 ag inactive | bGal cs inactive
O=C(COc1ccccc1)N1CCN(c2ccccc2)CC1	none
